According to ChEMBL document CHEMBL1123481, “Structure-activity relationships of (arylalkyl)imidazole anticonvulsants: comparison of the (fluorenylalkyl)imidazoles with nafimidone and denzimol” (J Med Chem, 1986):
The source made the active and inactive calls. The rule behind the calls is not given here.

Columns and labels:
[1] = tested on: Mus musculus; assay: Effective dose in mice by horizontal screen assay (administered orally); format: functional; conditions: po
Method in brief: (§1)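 Fasted, pre-trained male CF1 mice (20–25 g) were dosed orally across a range of doses, given as a suspension in 5% acacia/water. Each mouse was placed on a 13 cm square wire screen, and the screen was rotated 180°. The score was return to the top within 1 min. Time of peak effect was scanned at 0.5–4 h. Each compound was then retested at that time with at least 4 doses and 12 mice per dose.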

[2] = tested on: Mus musculus; assay: Effective dose in mice by pentylenetetrazole assay (administered subcutaneously); format: functional; conditions: sc
Method in brief: (§2)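 Test compound was given orally to mice. At its previously determined time of peak effect, pentylenetetrazole (110 mg/kg in water, 10 mL/kg) was injected sc into the neck skin fold. Mice were watched for 15 min for presence or absence of a clonic seizure. Where protection was bell-shaped, the value is the dose giving maximum protection.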

[3] = species on record: Mus musculus; assay: Compound was tested for time to peak anticonvulsant effect (TPE); format: functional
Method in brief: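 Time to peak effect after oral dosing in 5% acacia/water was estimated by testing mice at 0.5, 1, 2, 3 and 4 h posttreatment in the MES and horizontal screen tests.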

[4] = tested on: Mus musculus; assay: Effective dose in mice by horizontal screen assay (administered orally); No effect at highest dose of 400 mg/kg; format: functional, organism-based; design: dose 400 mg/kg; method in brief: as §1
[5] = tested on: Mus musculus; assay: Effective dose in mice by pentylenetetrazole assay (administered subcutaneously); No effect at highest dose of 400 mg/kg; format: functional, organism-based; design: dose 400 mg/kg; method in brief: as §2
[6] = target: T1, GABA-A receptor; anion channel (Rattus norvegicus) (UniProt O09028+P15431+P18506+P18508+P19969+P20236+P23574+P23576+P28471+P28473+P30191+P62813+P63079+P63138+Q91ZM7+Q9ES14); assay: In vivo displacement of [3H]flunitrazepam binding to rat cortical membranes after 20 mg/kg ip dose; format: organism-based; design: dose 20 mg/kg; conditions: Membrane, at 20 mg/kg
Method in brief: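 Male Sprague-Dawley rats (100 g; five per group) received saline or compound at 20 mg/kg ip. After 30 min, [3H]flunitrazepam (100 μCi/kg) was given iv via the tail vein. Rats were killed 20 min later. Cortex was homogenized in 50 mM Tris-HCl pH 7.4, and the particulate fraction was filtered and rinsed. Results are given as % of saline control, mean ± SEM.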

[7] = tested on: Mus musculus; assay: Effective dose in mice by maximal electroshock assay, administered orally; format: functional; conditions: po
Method in brief: (§3)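 Mice were dosed orally across a range of doses, given in 5% acacia/water. Time of peak effect was found by shocking at 0.5, 1, 2, 3 and 4 h. Corneal electroshock was 40 mA, 0.1 s, ac. Each compound was retested at peak time with at least four doses and 12 mice per dose. The ED50 for prevention of tonic-extensor convulsion was calculated by Litchfield–Wilcoxon; 95% confidence limits are given.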

[8] = target: T1, GABA-A receptor; anion channel (Rattus norvegicus); assay: In vitro displacement of [3H]flunitrazepam binding to cortical membranes at 5e-5M concentration
Method in brief: (§4)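 Rat cortical membranes (180 μg protein) were incubated with 2 nM [3H]flunitrazepam in 50 mM Tris-HCl pH 7.4 for 40 min at 4 °C, with test compound at 5×10^-5 M, in triplicate. Samples were filtered and washed three times with ice-cold buffer. Nonspecific binding was defined with 3 μM diazepam. Results are given as % of control, mean ± SEM.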

[9] = target: T1, GABA-A receptor; anion channel (Rattus norvegicus); assay: In vitro displacement of [3H]flunitrazepam binding from rat cortical membranes at 50 uM; format: cell membranes; conditions: Membrane; method in brief: as §4
[10] = species on record: Mus musculus; assay: Potentiation of hexobarbital-induced sleeping time in mice; format: functional
Method in brief: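 Groups of 10 fasted mice received compound orally at 10 mg/kg in 5% acacia/water (10 mL/kg). At the compound's time of peak effect they were given hexobarbital 100 mg/kg ip, solubilized with stoichiometric NaOH. Sleeping time, measured as loss of righting reflex, was recorded to the nearest minute. Values are mean ± SEM.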

[11] = target: Gamma-aminobutyric acid receptor subunit gamma-1 (Rattus norvegicus) (UniProt P23574); assay: In vitro displacement of [3H]flunitrazepam binding to rat cortical membranes at 50 uM (No effect); format: cell membranes; conditions: Membrane; method in brief: as §4
[12] = tested on: Mus musculus; assay: Compound was tested for effective dose in mice by horizontal screen assay (administered orally); No effect at highest dose of 300 mg/kg; format: functional, organism-based; design: dose 300 mg/kg; method in brief: as §1
[13] = tested on: Mus musculus; assay: Compound was tested for effective dose in mice by pentylenetetrazole assay (administered subcutaneously); No effect at highest dose of 200 mg/kg; format: functional, organism-based; design: dose 200 mg/kg; method in brief: as §2
[14] = tested on: Mus musculus; assay: Compound was tested for effective dose in mice by horizontal screen assay (administered orally); No effect at highest dose of 200 mg/kg; format: functional, organism-based; design: dose 200 mg/kg; method in brief: as §1
[15] = tested on: Mus musculus; assay: Compound was tested for effective dose in mice by horizontal screen assay (administered orally; No effect at highest dose of 200 mg/kg
[16] = tested on: Mus musculus; assay: Compound was tested for effective dose in mice by pentylenetetrazole assay (administered subcutaneously);No effect at highest dose of 200 mg/kg; format: functional, organism-based; design: dose 200 mg/kg; method in brief: as §2
[17] = tested on: Mus musculus; assay: Compound was tested for effective dose in mice by horizontal screen assay (administered orally); No effect at highest dose of 100 mg/kg; format: functional, organism-based; design: dose 100 mg/kg; method in brief: as §1
[18] = tested on: Mus musculus; assay: Compound was tested for effective dose in mice by pentylenetetrazole assay (administered subcutaneously); Ca 400; format: functional; conditions: sc; method in brief: as §2
[19] = tested on: Mus musculus; assay: Compound was tested for effective dose in mice by maximal electroshock assay (administered orally); No effect at highest dose of 300 mg/kg; format: functional, organism-based; design: dose 300 mg/kg; method in brief: as §3

Sequence of Gamma-aminobutyric acid receptor subunit gamma-1 (Rattus norvegicus) (P23574 whole entry): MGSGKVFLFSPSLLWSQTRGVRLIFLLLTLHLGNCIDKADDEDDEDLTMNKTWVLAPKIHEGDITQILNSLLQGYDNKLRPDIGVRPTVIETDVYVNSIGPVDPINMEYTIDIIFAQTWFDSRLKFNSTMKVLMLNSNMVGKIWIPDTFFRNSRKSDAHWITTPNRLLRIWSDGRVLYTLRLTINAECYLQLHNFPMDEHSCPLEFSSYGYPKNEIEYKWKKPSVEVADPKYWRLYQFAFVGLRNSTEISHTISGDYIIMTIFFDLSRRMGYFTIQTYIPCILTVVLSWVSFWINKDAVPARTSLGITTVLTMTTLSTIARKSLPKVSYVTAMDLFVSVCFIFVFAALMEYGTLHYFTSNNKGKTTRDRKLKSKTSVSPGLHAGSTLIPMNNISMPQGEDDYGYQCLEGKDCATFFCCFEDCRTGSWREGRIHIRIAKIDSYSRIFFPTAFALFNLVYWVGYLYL

| SMILES | ED50 [1] | ED50 [2] | TPE [3] | ED50 [7] | other results |
| --- | --- | --- | --- | --- | --- |
| O=C(CCn1ccnc1)c1ccc2c(c1)Cc1ccccc1-2 | > 200 mg/kg | > 100 mg/kg | 1 h |  |  |
| O=C(Cn1ccnc1)c1ccc2c(c1)Cc1cc(Br)ccc1-2 |  |  | 2 h |  | ED50 [4]: No effect; ED50 [5]: No effect |
| O=C(Cn1ccnc1)c1ccc2c(ccc3ccccc32)c1 | > 400 mg/kg | > 400 mg/kg | 1 h | 150 mg/kg | Control [6]: 128%; Control [8]: 128%; Binding [9]: 28% |
| O=C(Cn1ccnc1)c1ccc2ccccc2c1 [NAFIMIDONE] |  | > 400 mg/kg | 1 h | 56 mg/kg | Control [6]: 116%; ED50 [4]: inactive; Control [8]: 102%; ST [10]: 59.1 min |
| O=C(Cn1ccnc1)c1cc2ccccc2s1 | > 400 mg/kg | > 400 mg/kg | 1 h | 86 mg/kg |  |
| c1ccc2c(c1)Cc1cc(CCn3ccnc3)ccc1-2 | > 100 mg/kg | > 200 mg/kg | 2 h | 17.8 mg/kg |  |
| O=C(Cn1ccnc1)c1cc2ccccc2o1 |  | > 400 mg/kg | 1.5 h | 30 mg/kg | Control [6]: 142%; Control [8]: 99.1%; Binding [11]: inactive; ED50 [12]: inactive |
| c1ccc2c(c1)Cc1cc(C3(Cn4ccnc4)OCCCO3)ccc1-2 | > 400 mg/kg |  | 1 h |  | ED50 [5]: No effect |
| O=C(CCCn1ccnc1)c1ccc2c(c1)Cc1ccccc1-2 |  |  | 0.5 h | 27 mg/kg | ED50 [13]: No effect; ED50 [14]: No effect |
| CCc1ccc2c(c1)Cc1cc(C(=O)Cn3ccnc3)ccc1-2.Cl |  | > 400 mg/kg | 1 h | 240 mg/kg | ED50 [4]: No effect |
| Cc1cn(CC(=O)c2ccc3c(c2)Cc2ccccc2-3)cn1 | > 400 mg/kg |  | 1 h |  | ED50 [5]: No effect |
| CC1c2ccccc2-c2ccc(C(=O)Cn3ccnc3)cc21 (stereo not given) |  |  | 2 h |  | ED50 [15]: No effect; ED50 [16]: No effect; ST [10]: 69.7 min |
| c1ccc2cc(CCn3ccnc3)ccc2c1 | > 200 mg/kg | > 200 mg/kg | 1 h | 51 mg/kg |  |
| Cc1nccn1CC(=O)c1ccc2c(c1)Cc1ccccc1-2 | > 400 mg/kg |  | 1 h |  |  |
| O=C(Cn1ccnc1)c1ccc2c(c1)-c1ccccc1CC2 |  | > 400 mg/kg | 1 h | 71 mg/kg | ED50 [4]: No effect |
| CC(C)c1ccc2c(c1)Cc1cc(C(=O)Cn3ccnc3)ccc1-2 |  |  | 2 h | 190 mg/kg | ED50 [4]: No effect; ED50 [5]: No effect |
| OC(Cn1ccnc1)c1ccc(CCc2ccccc2)cc1 (stereo not given) [DENZIMOL] |  |  | 1 h | 12 mg/kg | ED50 [17]: No effect; ST [10]: 157.4 min |
| OC(Cn1ccnc1)c1ccc2c(c1)Cc1ccccc1-2 (stereo not given) |  |  | 1 h |  | ST [10]: 118.3 min; ED50 [14]: No effect; ED50 [18]: 400 mg/kg |
| CC1COC(Cn2ccnc2)(c2ccc3c(c2)Cc2ccccc2-3)O1 (stereo not given) | > 400 mg/kg | > 200 mg/kg | 2 h |  |  |
| c1ccc2cc(CCc3ncc[nH]3)ccc2c1 |  |  | 1 h |  | ED50 [19]: No effect |
